Compound activity from PubChem.
Compounds with a hit are over-represented: about 1.8% of the library has one in this group of screens.
NR2E3 ag-1 = NR2E3 agonists in two-hybrid cells, primary screen, cell-based, luminescence, CHO-S, Gal4-NCOR/VP16-NR2E3; 0.35% of 360,000 active; Photoreceptor-specific nuclear receptor (Homo sapiens), Q9Y5X4; AID 602229, 2012; luciferase; inhibition of corepressor binding, % at 3.98 µM;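 active = inhibition above the mean of all tested compounds plus 3 SD, cut at about 70% in these data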;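 note: 0% = DMSO with NR2E3 transfected cells and 100% = cells lacking NR2E3 construct; higher means lower luciferase signal from less NR2E3 corepressor binding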
GalR3 antag = GalR3 antagonists in HEK293 cells, primary screen, cell-based, fluorescence readout; Galanin receptor type 3 (Homo sapiens), O60755; AID 651719, 2012; 0.44% of 360,000 active; inhibition, % at 3 µM; HEK293 GalR3-CNG cAMP membrane potential fluorescence; galR3 body fused to GalR1 C-terminus;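 active = inhibition above the screen-wide average plus 3 SD, cut at about 13% in these data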;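 note: forskolin and galanin both at EC90 stimulate the cells; cAMP rise reported by CNG channel membrane potential dye signal; 0% = forskolin plus galanin with DMSO and 100% = forskolin alone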
Rev-erbA mod = modulators of Rev-erb alpha DNA binding, primary screen, biochemical, FITC-DNA, fluorescence polarization, uHTS. Nuclear receptor subfamily 1 group D member 1 (Homo sapiens), P20393. Rev-erbα–FITC-DNA binding, 90 min. activity, % at 10 µM. 0.79% of 370,000 active;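 active = activity above about 14%, limit read from the data; passing the limit was not always enough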;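 note: 0% = DMSO wells with 35 nM protein and 100% = DMSO wells with 750 nM protein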
Target sequence (P20393 whole entry, looked up): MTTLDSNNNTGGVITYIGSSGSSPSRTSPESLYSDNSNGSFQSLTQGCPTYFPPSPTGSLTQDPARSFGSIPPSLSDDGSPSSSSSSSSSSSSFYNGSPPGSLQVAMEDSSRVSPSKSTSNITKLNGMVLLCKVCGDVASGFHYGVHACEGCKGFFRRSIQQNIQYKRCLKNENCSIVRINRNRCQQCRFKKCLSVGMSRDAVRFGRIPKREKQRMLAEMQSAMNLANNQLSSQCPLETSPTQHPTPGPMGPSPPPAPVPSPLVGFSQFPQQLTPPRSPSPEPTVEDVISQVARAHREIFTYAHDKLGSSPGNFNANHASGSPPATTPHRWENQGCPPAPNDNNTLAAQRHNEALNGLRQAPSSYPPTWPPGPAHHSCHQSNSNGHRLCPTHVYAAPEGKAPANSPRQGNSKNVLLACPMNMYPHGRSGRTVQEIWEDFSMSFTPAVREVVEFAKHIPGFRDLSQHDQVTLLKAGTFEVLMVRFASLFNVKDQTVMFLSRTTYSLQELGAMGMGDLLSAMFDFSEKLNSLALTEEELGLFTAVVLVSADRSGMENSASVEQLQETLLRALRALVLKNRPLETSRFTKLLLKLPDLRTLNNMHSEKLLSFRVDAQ
PG9 Ab binder = binders of HIV-1 gp120 antibody PG9, primary screen, biochemical, TR-FRET. HIV-1 gp120 / PG9 antibody interaction. TR-FRET gp120-PG9 antibody binding. 0.43% of 360,000 active. inhibition, % at 6.7 µM; in the data active = inhibition above about 8.5%
NR2E3 ag-2 = inhibitors of NR2E3-RetCOR corepressor binding, primary screen, NR2E3 agonist project, biochemical, TR-FRET, GST-NR2E3, biotin-RetCOR. 1536-well. inhibition of corepressor binding, % at 4.78 µM. 0.12% of 320,000 active. AID 2300, 2010;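 active = percent inhibition above the cutoff of mean plus 3 SD of all tested compounds, set per screening campaign, cut at about 20% in these data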;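 note: 0% = DMSO wells and 100% = biotin wells as full block of FRET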
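Material: NR2E3–RetCOR corepressor complex | Quantity: 1.35 nM GST-tagged NR2E3 final | Schedule: 5 h at 4 °C | Replication: Singlicate compound wells | Reagent: RetCOR corepressor, biotinylated, 7 nM | Controls: Biotin wells as high control, 0.6% DMSO wells as low control | Signal: TR-FRET, Eu(K)-anti-GST donor, streptavidin-D2 acceptor, ex 340, em 617/671 nm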
NR2E3 ag confirm = NR2E3 agonist confirmation in cells, cell-based, luminescence, CHO-S two-hybrid; shares compounds with NR2E3 ag-1; CHO-S mammalian two-hybrid NR2E3-NCOR, luciferase luminescence; inhibition, % at 3.98 µM; 51% of 2,300 active; AID 624378, 2012;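 active = average inhibition above a cutoff equal to the mean inhibition of all tested compounds plus one SD, cut at about 70% in these data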;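 note: 0% = DMSO in NR2E3 cells and 100% = DMSO in cells lacking NR2E3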
VP16 counter = GAL4-VP16 reporter modulators, confirmation, counter-screen for NR2E3 agonist project, cell-based, luminescence, CHO-S, high throughput. shares compounds with NR2E3 ag-1. CHO-S GAL4-VP16 luciferase reporter. inhibition, % at 3.98 µM. 29% of 2,300 active;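 active = mean inhibition above a cutoff equal to the average over all tested compounds plus one standard deviation, cut at about 70% in these data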;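 note: luciferase from a UAS reporter driven by GAL4-VP16 transactivation; 0% = DMSO with VP16-transfected cells and 100% = DMSO with cells lacking VP16; higher means less reporter light so more repression of VP16 activity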
An asterisk follows results filed as active.

What do the screens show for `CCOC(=O)c1ccc(NC(=O)Nc2ccc(F)cc2)cc1`?
NR2E3 ag-1: -33; GalR3 antag: -9; Rev-erbA mod: 9; PG9 Ab binder: -1; NR2E3 ag-2: 1

What do the screens show for `CCc1nc2ccc(C(=O)N(C)C(C)C)cn2c1N(CC)Cc1cccc(Br)c1`?
NR2E3 ag-1: 72*; GalR3 antag: -9; Rev-erbA mod: 9; PG9 Ab binder: 2; NR2E3 ag confirm: 69; VP16 counter: -10

Results for O=C(C1CC1)N1CCc2cc(S(=O)(=O)NCCC3=CCCCC3)ccc21 ?
NR2E3 ag-1: 59; GalR3 antag: -1; Rev-erbA mod: 6; PG9 Ab binder: -2; NR2E3 ag-2: -1; NR2E3 ag confirm: 57; VP16 counter: 47

What do the screens show for `COc1ccc(C(=O)c2ccc(OC)c(OC)c2)cc1OC`?
NR2E3 ag-1: -2; GalR3 antag: -6; Rev-erbA mod: 7; PG9 Ab binder: 5; NR2E3 ag-2: -1

How did COC(=O)[C@H]1C[C@]2(C/C=C(\C)CCC=C(C)C)c3ccccc3N[C@H]2N1 do in these assays?
Rev-erbA mod: 6

How did C=C1C(=O)OC2C=C(CO)C3OC3C3OC3(C)CC(OC(=O)/C(=C/C)COC(C)=O)C12 (centres undefined) do in these assays?
NR2E3 ag-1: 86*; GalR3 antag: 0; Rev-erbA mod: 0; PG9 Ab binder: 0; NR2E3 ag confirm: 30; VP16 counter: 21

Results for O=C(NCCCCCCNC(=O)c1ccccc1O)c1ccccc1O ?
NR2E3 ag-1: 67; GalR3 antag: -16; Rev-erbA mod: 7; PG9 Ab binder: 1; NR2E3 ag-2: 1; NR2E3 ag confirm: 88*; VP16 counter: 63

How did CCOCCCNC(=O)CSCc1nc(-c2ccc(SC)cc2)oc1C do in these assays?
NR2E3 ag-1: 81*; GalR3 antag: -6; Rev-erbA mod: 3; PG9 Ab binder: 0; NR2E3 ag-2: 2; NR2E3 ag confirm: 81*; VP16 counter: 81*

Results for CCN(CC)CCSc1nc2c([nH]1)c(=S)n(C)c(=O)n2C ?
NR2E3 ag-1: -40; GalR3 antag: -3; Rev-erbA mod: 5; PG9 Ab binder: -1

What do the screens show for `O=C(Nc1ccc(Cn2cccn2)cc1)c1ccc(COc2ccc(Br)cc2)cc1`?
NR2E3 ag-1: -12; GalR3 antag: -4; Rev-erbA mod: 1; PG9 Ab binder: 2; NR2E3 ag-2: -2

What do the screens show for `CCCCSc1nc2c([nH]1)c(=S)n(C)c(=O)n2C`?
NR2E3 ag-1: 64; GalR3 antag: -3; Rev-erbA mod: 5; PG9 Ab binder: -2; NR2E3 ag confirm: 31; VP16 counter: -21

Results for Cc1ccc(OCC(=O)N2N=C(C(F)(F)F)CC2(O)C(C)(C)C)cc1C (centres undefined) ?
NR2E3 ag-1: 51; GalR3 antag: -6; Rev-erbA mod: 0; PG9 Ab binder: 0; NR2E3 ag-2: 3; NR2E3 ag confirm: 59; VP16 counter: 47

Results for O=S(=O)(NC1CCCC1)c1ccc(S(=O)(=O)N2CCc3ccccc32)cc1 ?
NR2E3 ag-1: 55; GalR3 antag: -6; Rev-erbA mod: -1; PG9 Ab binder: 0; NR2E3 ag-2: 1; NR2E3 ag confirm: 79*; VP16 counter: 54

Results for Cc1cc(-n2c(C)cc(C(=O)CSc3[nH]c(=O)cc(C(F)(F)F)c3C#N)c2C)no1 ?
NR2E3 ag-1: 98*; GalR3 antag: -8; Rev-erbA mod: 2; PG9 Ab binder: 0; NR2E3 ag-2: 4; NR2E3 ag confirm: 99*; VP16 counter: 89*

How did COc1ccc(CCNC(=O)c2cc3cc(Cl)ccc3nc2N)cc1OC do in these assays?
NR2E3 ag-1: 66; NR2E3 ag confirm: 68; VP16 counter: 65
